Experimental data published in PubChem BioAssay AID493091 (Sanford-Burnham Center for Chemical Genomics, 2011).
In all, about 340,000 compounds went through this assay and about 3,000 (0.88%) were called active. This is one part of a sample in which actives are shown more often than they occur. Values without a mark were called inactive.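 How the source made its calls: active means inhibition above about 50% at 20 µM (limit read from the data); inactive means the rest.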

Molecular target: Carboxy-terminal domain RNA polymerase II polypeptide A small phosphatase 1 (Homo sapiens) (UniProt Q9GZU7)
Sequence (Q9GZU7 76-261 limits assumed): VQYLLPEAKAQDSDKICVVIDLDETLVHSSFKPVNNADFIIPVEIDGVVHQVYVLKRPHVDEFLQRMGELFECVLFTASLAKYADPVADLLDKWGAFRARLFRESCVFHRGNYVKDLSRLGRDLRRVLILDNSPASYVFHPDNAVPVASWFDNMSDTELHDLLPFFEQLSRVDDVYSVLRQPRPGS
Assay: Scp-1 phosphatase inhibitors, primary screen, biochemical, colorimetric, uHTS (AID 493091);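 further: plate controls were DMSO wells with enzyme for no effect and wells lacking enzyme for full effect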
Settings: Recombinant Scp1, phosphopeptide, malachite green phosphate absorbance; at 20 µM; hits give high values
How it was run: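 Material – SCP-1 phosphatase catalytic domain, residues 76-261 · Buffer or medium – Acidic Tris acetate buffer with magnesium and detergent · Also added – Phospho 17-mer peptide substrate · Compound – single 20 µM dose, 1% DMSO · Times – 45 min room-temperature reaction, 5 min colour, 30 min stabiliser · Technique – Phosphate-binding colour reagent, absorbance read at 630 nm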

| Compound | inhibition |
| --- | --- |
| CSc1ccccc1NC(=O)C(C)N1C(=O)c2ccccc2S1(=O)=O (stereo unspecified) | 39.4% |
| COc1ccccc1CCC(=O)OCC(=O)N1CCN(S(=O)(=O)c2ccc(C)cc2C)CC1 | -11.1% |
| O=C(COC(=O)c1ccccc1)Nc1cccc(S(=O)(=O)N2CCOCC2)c1 | -6.52% |
| O=C(Nc1cccnc1)c1cc2cc(Br)ccc2oc1=O | 101% (active) |
| COc1cc(SC)ccc1C(=O)NNC(=O)C1COc2ccccc2O1 (stereo unspecified) | 55.9% (active) |
| CCn1ncc(C2=NOC(C(=O)Nc3ccccc3C(=O)OC)C2)c1C (stereo unspecified) | -6.5% |
| Cc1cccc(C)c1NC(=O)COC(=O)c1ccccc1O | -5.49% |
| CN(CC(=O)Nc1ccc(F)c(F)c1F)C(=O)Cn1cnc2c1c(=O)n(C)c(=O)n2C | -3.89% |
| CC1C(=O)C(C)C(c2ccc(O)cc2)NC1c1ccc(O)cc1 (stereo unspecified) | -7.74% |
| O=C(N/N=C/c1ccccc1O)/C(=C/c1ccccc1)CCO | -13.2% |
| C=C1c2cccc(OC)c2O[C@H](C(=O)OCC)[C@@H]1CCCCCC | 101% (active) |
| CCOc1ccc(Nc2nc(Cc3nnc(SCC(=O)NC4CCCC4)n3C)cs2)cc1 | -5.22% |
| Cc1ccc(CCCOC(=O)C[N+]2(C)CCCC2)cc1 | 101% (active) |
| C#CCOCCOCCOCCNc1nc(N2CCN(C(=O)CCCCCCCCCCNC(=O)[C@H](CCCCN)n3cc(C)nn3)CC2)nc(N2CCN(C(=O)CCCCCCCCCCNC(=O)[C@H](CO)n3cc(CCCSC)nn3)CC2)n1 | 26.8% |
| O=C(CCC1CCCN(C(=O)Cc2ccc(F)cc2)C1)N1CCN(c2ccccn2)CC1 (stereo unspecified) | -6.06% |
| CCn1ncc(CNC(=O)C2(C)CC2(Br)Br)c1C (stereo unspecified) | -6.32% |
| Cc1oc2c(C)c3oc(=O)c(CC(=O)N[C@@H](CC(C)C)C(=O)N[C@@H](Cc4ccccc4)C(=O)O)c(C)c3cc2c1C | 88% (active) |
| CCNc1ccc(C(=O)OCC(=O)N2c3ccccc3NC(=O)C2(C)C)cc1[N+](=O)[O-] | -9.83% |
| CCCCOC(=O)c1ccc(N2C(=O)CC(N3CCN(C/C=C/c4ccccc4)CC3)C2=O)cc1 (stereo unspecified) | -2.23% |
| Cc1ccc(NC(=O)COc2ccc(/C=N\NC(=O)c3cccnc3)cc2)cc1C | 73% (active) |
| COc1cc(/C=C/C2=CC(C)(C)NC(=S)N2)cc(OC)c1OC | 83.9% (active) |
| CCOc1cc(/C=C2\C(=N)N3N=C(C)SC3=NC2=O)ccc1OCCOc1ccccc1 | -5.68% |
| Cc1c(CC(=O)N2CCN(C(=O)C3COc4ccccc4O3)CC2)c(=O)oc2c(O)c(O)ccc12 (stereo unspecified) | 79.7% (active) |

| Compound | inhibition |
| --- | --- |
| CCOc1ccc(N(CC(=O)OC)S(=O)(=O)c2c(C)noc2C)cc1 | -4.21% |
| O=C(O)COCC(=O)NCc1csc2ccc(Cl)cc12 | 11.2% |
| COc1ccc(C2=Nc3cc(C)ccc3OC2)cc1 | -3.61% |
| N#CC1=C(SCc2ccc(C#N)cc2)N=C(N)C(c2nc(-c3ccccc3)cs2)C12CCCCC2 (stereo unspecified) | -1.99% |
| CCC(C)N1CC(=O)N2Cc3[nH]c4ccccc4c3C[C@H]2C1=O (stereo partly specified) | -3.96% |
| Cc1ccc(S(=O)(=O)Nc2nc(C)cc(-n3nc(C)cc3C)n2)cc1 | 84.1% (active) |
| COc1cccc2cc(-c3cc(=O)oc4cc(C)c(O)cc34)oc12 | 58.8% (active) |
| C#CCOc1ccc(/C=C2/C(=O)NN(c3ccccc3)C2=O)cc1OC | -4.73% |
| CC(C)C(=O)NC(NC(=S)NC1CCS(=O)(=O)C1)C(Cl)(Cl)Cl (stereo unspecified) | -9.76% |
| Cc1c(CCC(=O)O)c(=O)oc2c(C)c(OCc3ccccc3Cl)ccc12 | 97.5% (active) |
| N#CCCN1CCN(S(=O)(=O)c2ccc(S(=O)(=O)NC3CCCCC3)cc2)CC1 | -9.7% |
| O=C(CCc1ccc(S(=O)(=O)N2CCOCC2)cc1)Nc1ccc2ccccc2c1 | -11.8% |
| COC(=O)C1C(=O)NCC1c1ccc(OC)cc1 (stereo unspecified) | -1.05% |
| Cc1ccc(S(=O)(=O)NCC(C)NS(C)(=O)=O)cc1 (stereo unspecified) | -4.62% |
| COc1ccc2oc(=N)c(C(=O)Nc3ccc(Br)cc3)cc2c1 | 2.27% |
| Cc1ccc(C(=O)Nc2sc(Cc3ccc4c(c3)OCO4)c(C)c2C(N)=O)cc1 | -8.44% |
| C=CC1=C(C(=O)O)N2C(=O)[C@@H](NC(=O)/C(=N\OCC(=O)O)c3csc(N)n3)[C@H]2SC1 | 71% (active) |
| O=C(COC(=O)c1cccs1)NCc1cccs1 | -4.94% |
| CCn1c(=S)sc2c(=O)n(CC(=O)Nc3cccc(Br)c3)c(C)nc21 | -11% |
| Cc1ccccc1CSc1nnc(-c2ccccn2)n1N | -3.67% |
| O=C(O)c1cccc(NC(=O)c2cc(-c3cccc(Cl)c3)nc3ccccc23)c1 | 5.17% |
| CC(C)c1cc(NCc2ccccn2)n2c(nc3ccccc32)c1C#N | -0.31% |
| Cc1ccc(Cc2nnc(SCC(=O)Nc3ccccc3C)[nH]c2=O)cc1 | 16.3% |

| Compound | inhibition |
| --- | --- |
| COc1ccccc1N1CCN(C(=O)c2cc(=O)c3cc(C)cc(C)c3o2)CC1 | -7.13% |
| Cc1cc(S(=O)(=O)N2CCOCC2)ccc1OCC(=O)N1CCOCC1 | 2.62% |
| CC(=O)Nc1ccc(OCC(O)CN2CCN(c3ccccc3Cl)CC2)cc1 (stereo unspecified) | 0.19% |
| C[N+](C)(C)CCNC(=O)c1cc[n+](Cc2ccccc2)c(/C=N/O)c1 | 99.5% (active) |
| Clc1ccccc1CSc1nnc(-c2ccco2)c(-c2ccco2)n1 | 76.5% (active) |
| O=C(COC(=O)C12CC3CC(CC(C3)C1)C2)NCc1ccco1 | 11.5% |
| CC1C(=O)NC(=O)C1c1ccccc1 (stereo unspecified) | -3.27% |
| CCOC(=O)C1CCCN(C(=O)c2ccc(CS(=O)(=O)c3ccc(Br)cc3)o2)C1 (stereo unspecified) | 5.99% |
| COc1ccc(Cc2nnc(NS(=O)(=O)Cc3ccccc3)s2)cc1 | -2.23% |
| CN(CC(=O)NCCc1ccccn1)S(=O)(=O)c1ccc(Cl)cc1 | -6.06% |
| O=C(COC(=O)[C@H](Cc1ccccc1)NC(=O)c1cccs1)Nc1cc(F)ccc1F | -10.5% |
| CC1(C)CC(=O)C2=C(C1)NCN(CCCN1CCOCC1)C2 | -1.79% |
| Cc1ccc(SCC(=O)NC(=O)NCc2ccco2)c(C)c1 | 70% (active) |
| O=C(c1ccc(F)cc1)N1CCCC(C(=O)N2CCCCC2)C1 (stereo unspecified) | -6.52% |
| O=C(CN1CCN(c2ccc(Cl)cc2)CC1)NCc1cccs1 | 3.78% |
| COc1ccc2c(C)c(CCC(=O)NC3CC3)c(=O)oc2c1C | -1.31% |
| COc1ccccc1C(=O)NN1C(=O)C2C3C=CC(O3)C2C1=O (stereo unspecified) | -11.3% |
| O=C(CCS(=O)(=O)c1ccc(Br)cc1)NCCc1ccc(Cl)cc1 | 80% (active) |
| CC1CCN(C(=O)Cn2nnnc2CN2CCOCC2)CC1 | -6.52% |
| O=C(NN=Cc1ccccc1)c1ccccc1 | -6.69% |
| Cc1nn2c(NCCN(C)C)c3c(nc2c1-c1ccccc1)CCC3 | -10.7% |
| COc1ccc(/C(O)=C2/C(=O)C(=O)N(CC3CCCO3)C2c2ccc(OC)c(OC)c2)cc1 (stereo unspecified) | -4.81% |
| Nc1ccc(C(=O)NCc2ccccc2)cc1 | -1.69% |

| Compound | inhibition |
| --- | --- |
| CN(c1ccccc1)S(=O)(=O)c1ccc(Cl)c(C(=O)OCC(=O)NCc2ccco2)c1 | 81.1% (active) |
| COc1cc(/C=C/C(=O)OCC(=O)NC2CC2)cc(OC)c1OC | 8.5% |
| CC(=O)CSc1nc(CCc2ccccc2)c(C#N)c(=O)[nH]1 | -7.04% |
| CC1(C)CC(CNCCC(c2ccc(F)cc2)c2ccco2)CCO1 (stereo unspecified) | -5.21% |
| COc1ccc2oc(=O)cc(-c3cc4ccccc4o3)c2c1 | -1.71% |
| COC(=O)c1ccccc1NC(=O)CN(Cc1ccc(Cl)cc1)S(C)(=O)=O | -4.27% |
| COc1cccc2sc(N(CCCN(C)C)C(=O)C(c3ccccc3)c3ccccc3)nc12 | 59.4% (active) |
| COc1cc(/C=N/NC(=O)c2cc(-c3ccccc3C)nc3ccccc23)cc(OC)c1O | -6.97% |
| Cc1ccc(C2(C)NC(=O)N(CC(=O)Nc3ccccc3C(=O)N3CCCCC3)C2=O)cc1 (stereo unspecified) | 65.5% (active) |
| Cc1nc([N+](=O)[O-])cn1CC(=O)Nc1ccc2c(c1)OCO2 | -4.74% |
| Cc1noc(C)c1-c1ccc2ncnc(NC(C)c3ccco3)c2c1 (stereo unspecified) | 8.09% |
| Cc1cccc(-[n+]2c(-c3cccc(Br)c3)[nH]c3nc4ccccc4nc32)c1 | -8.9% |
| Cc1ccc2c(c1)C(c1ccccc1)N(C(=O)c1ccc(S(=O)(=O)N3CCOCC3)cc1)CC(=O)N2 (stereo unspecified) | -1% |
| COc1ccc2[nH]c(C(=O)N3CCN(C)CC3)c(C)c2c1 | -4.55% |
| CC(C)c1ccc(C(=O)NCCCc2ccccc2)cc1 | -14.7% |
| N#CCC(=O)Nc1ccc(C(=O)OCC(=O)Nc2sc3c(c2C#N)CCCC3)cc1 | 1.62% |
| Cc1cc(=O)oc2c1c(C)nn2-c1ccc(Cl)cc1 | -6.94% |
| O=S(=O)(Nc1ccc(O)c2ccccc12)c1ccc(OC(F)(F)F)cc1 | -14.4% |
| COc1ccccc1CN1CCNC(=O)C1CC(=O)N(C)CC1CCOCC1 (stereo unspecified) | -2.19% |
| CC(CC(=O)Nc1ccccc1)n1ccnc1 (stereo unspecified) | -3.02% |
| Cn1c(N)c(C(=O)COC(=O)c2ccc3ccccc3c2)c(=O)n(C)c1=O | 53% (active) |
| CCOC(=O)c1cc2occc2n1CC(=O)N1CCN(C(=O)c2ccco2)CC1 | -2.95% |
